# Laboratory results as given in ChEMBL document CHEMBL3785023, “Development and Pharmacological Characterization of Selective Blockers of 2-Arachidonoyl Glycerol Degradation with Efficacy in Rodent Models of Multiple Sclerosis and Pain” (J Med Chem, 2016).
# Active and inactive are the calls of the source.
# Columns and labels:
# [1] = tested on: Heart; assay: Cardiotoxicity in Langendorff-perfused Sprague-Dawley rat heart assessed as intraventricular conduction time at 0.001 uM by ECG analysis (reference value: 14.26 +/- 0.71 milliseconds); format: toxicity, tissue-based, Cardiac ventricle
# [2] = tested on: Heart; assay: Cardiotoxicity in Langendorff-perfused Sprague-Dawley rat heart assessed as atrioventricular conduction time at 0.001 uM by ECG analysis (reference value: 45.62 +/- 4.49 milliseconds); format: toxicity, tissue-based
# [3] = tested on: Heart; assay: Cardiotoxicity in Langendorff-perfused Sprague-Dawley rat heart assessed as atrioventricular conduction time at 0.1 uM by ECG analysis (reference value: 45.62 +/- 4.49 milliseconds); format: toxicity, tissue-based
# [4] = tested on: Mus musculus; assay: In vivo inhibition of MAGL in CD-1 mouse assessed as 2-AG level in spinal cord at 0.3 mg/kg, ip coadministered with formalin by LC-MS analysis (reference value: 3.8 +/- 0.4 pmol/g); format: functional
# [5] = tested on: Heart; assay: Cardiotoxicity in Langendorff-perfused Sprague-Dawley rat heart assessed as corrected time duration of action potential at 0.1 uM by ECG analysis (reference value: 155.26 +/- 2.96 milliseconds); format: toxicity, tissue-based
# [6] = tested on: Heart; assay: Cardiotoxicity in Langendorff-perfused Sprague-Dawley rat heart assessed as time duration of cardiac cycle length at 0.01 uM by ECG analysis (reference value: 238.38 +/- 9.23 milliseconds); format: toxicity, tissue-based
# [7] = tested on: Heart; assay: Cardiotoxicity in Langendorff-perfused Sprague-Dawley rat heart assessed as heart rate at 1 uM by ECG analysis (reference value: 252.78 +/- 9.28 bpm); format: toxicity, tissue-based
# [8] = tested on: Mus musculus; assay: Antinociceptive activity in ip dosed CD-1 mouse assessed as inhibition of formalin-induced pain response compound administered 10 mins before formalin injection measured during early phase; format: functional; settings: CD-1, ip, read-out: MED
# Summary of the method: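 Male CD-1 mice, n = 6 per group, injected with formalin (1.25% in saline, 30 μL) into the dorsal hind paw. Inhibitor (0.1 or 0.3 mg/kg i.p. in 0.5% DMSO/saline) given 10 min before formalin. Where used, AM251 or AM630 (1 mg/kg i.p.) given 10 min before the inhibitor. Time spent lifting, licking, shaking or flinching the injected paw recorded every 5 min over 60 min.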
# [9] = tested on: Mus musculus; assay: Toxicity in CD-1 mouse assessed as 2-AG level in pawskin at 0.3 mg/kg, ip by LC-MS analysis (reference value: 6.1 +/- 0.3 pmol/g); format: organism-based; settings: in vivo
# Summary of the method: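 Male CD-1 mice received 0.3 mg/kg i.p. in 0.5% DMSO/saline, with formalin (1.25%, 30 µL) injected into the dorsal hind paw. Paw skin or spinal cord was taken at 5 min post-dose. Tissue was homogenized in CHCl3/MeOH/50 mM Tris-HCl (2:1:1) containing d5-2-AG, extracted with chloroform and analysed by LC-MS. n = 4; ANOVA with Bonferroni test.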
# [10] = tested on: Mus musculus; assay: Toxicity in CD-1 mouse assessed as changes in normal pain threshold at 3 to 10 mg/kg, po measured up to 60 mins by hot plate test; format: organism-based; settings: in vivo, 1 h
# [11] = target: T1, Monoglyceride lipase (Homo sapiens, UniProt Q99685); assay: Inhibition of recombinant C-terminal His6-tagged human MAGL expressed in Escherichia coli using 2-arachidonoyl-[3H]-glycerol as substrate incubated for 20 mins by scintillation counting method
# T1 sequence (Q99685 whole entry): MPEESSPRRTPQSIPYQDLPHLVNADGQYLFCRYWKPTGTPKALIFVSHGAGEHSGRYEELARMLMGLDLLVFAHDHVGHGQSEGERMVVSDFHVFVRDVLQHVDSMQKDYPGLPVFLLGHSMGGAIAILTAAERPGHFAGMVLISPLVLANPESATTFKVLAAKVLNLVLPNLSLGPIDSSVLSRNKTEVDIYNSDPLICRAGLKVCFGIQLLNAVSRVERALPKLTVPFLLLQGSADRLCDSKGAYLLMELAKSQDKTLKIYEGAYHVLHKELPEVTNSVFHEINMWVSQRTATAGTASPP
# [12] = target: T2, Fatty-acid amide hydrolase 1 (Rattus norvegicus) (UniProt P97612); assay: Inhibition of FAAH in rat brain membranes up to 500 nM preincubated for 20 mins followed by fluorophosphonate-rhodamine addition measured after 30 mins by competitive affinity based proteomic profiling assay; format: cell membranes; settings: Membrane
# T2 sequence (whole entry): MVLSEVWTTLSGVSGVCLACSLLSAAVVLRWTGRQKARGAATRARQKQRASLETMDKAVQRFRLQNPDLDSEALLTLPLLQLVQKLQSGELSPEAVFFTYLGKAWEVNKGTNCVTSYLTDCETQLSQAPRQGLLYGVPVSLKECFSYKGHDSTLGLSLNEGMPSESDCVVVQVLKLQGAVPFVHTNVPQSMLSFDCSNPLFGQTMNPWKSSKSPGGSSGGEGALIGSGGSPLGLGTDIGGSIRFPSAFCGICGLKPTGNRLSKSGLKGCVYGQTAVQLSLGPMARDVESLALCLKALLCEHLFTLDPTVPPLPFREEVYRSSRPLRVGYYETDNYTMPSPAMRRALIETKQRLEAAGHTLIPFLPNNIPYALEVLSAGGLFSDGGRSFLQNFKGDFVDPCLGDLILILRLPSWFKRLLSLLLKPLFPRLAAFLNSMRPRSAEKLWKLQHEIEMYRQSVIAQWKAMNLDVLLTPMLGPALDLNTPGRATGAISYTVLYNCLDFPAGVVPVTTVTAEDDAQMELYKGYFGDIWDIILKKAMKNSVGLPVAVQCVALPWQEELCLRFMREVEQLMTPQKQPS
# Summary of the method: (§1)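 Rat brain membranes (1 mg/mL) preincubated with 1–1000 nM inhibitor or DMSO for 20 min at 37 °C. FP-rhodamine then added and incubated a further 30 min at 37 °C. Samples run on SDS-PAGE and serine hydrolase bands quantified by in-gel fluorescence.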
# [13] = tested on: Mus musculus; assay: Reduction of IBA1 positive cells in white matter anterior fasciculus of experimental autoimmune encephalomyelitis C57BL/6J mouse spinal cord at 3 mg/kg, ip administered post CB1 antagonist/inverse agonist AM251 addition by immunofluorescence assay; format: functional, organism-based
# Summary of the method: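 MOG35-55-immunized female C57BL/6J mice were given 3 mg/kg i.p. daily. AM251 or AM630, each at 1 mg/kg, was given 10 min before each dose. Iba1 immunofluorescence with DAPI was done on spinal cord white matter (anterior fasciculus). Positive cells were counted per optic field. One-way ANOVA with Bonferroni test.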
# [14] = target: Acyl-protein thioesterase 1/2 (Rattus norvegicus) (UniProt P70470+Q9QYL8); assay: Inhibition of LYPLA1/2 in rat brain membranes at 500 to 1000 nM preincubated for 20 mins followed by fluorophosphonate-rhodamine addition measured after 30 mins by competitive affinity based proteomic profiling assay; format: cell membranes; settings: Membrane; summary of the method: as §1
# [15] = tested on: Mus musculus; assay: Reduction of IBA1 positive cells in white matter anterior fasciculus of experimental autoimmune encephalomyelitis C57BL/6J mouse spinal cord at 3 mg/kg, ip by immunofluorescence assay; format: functional, organism-based
# Summary of the method: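 Female C57BL/6J mice immunized with MOG35-55 received 3 mg/kg i.p. daily. Spinal cord white matter (anterior fasciculus) was stained for Iba1, with DAPI nuclear counterstain. Iba1-positive cells were counted per optic field. One-way ANOVA with Bonferroni test.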
# Chain of Acyl-protein thioesterase 1/2 (Rattus norvegicus) (P70470 whole entry, looked up): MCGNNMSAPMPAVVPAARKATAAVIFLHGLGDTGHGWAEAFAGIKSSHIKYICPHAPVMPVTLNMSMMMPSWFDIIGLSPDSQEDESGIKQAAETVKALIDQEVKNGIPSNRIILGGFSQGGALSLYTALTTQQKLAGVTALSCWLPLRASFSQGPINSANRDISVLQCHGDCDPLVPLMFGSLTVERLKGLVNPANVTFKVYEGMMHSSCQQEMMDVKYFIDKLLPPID
# Chain of Acyl-protein thioesterase 1/2 (Rattus norvegicus) (Q9QYL8 whole entry, looked up): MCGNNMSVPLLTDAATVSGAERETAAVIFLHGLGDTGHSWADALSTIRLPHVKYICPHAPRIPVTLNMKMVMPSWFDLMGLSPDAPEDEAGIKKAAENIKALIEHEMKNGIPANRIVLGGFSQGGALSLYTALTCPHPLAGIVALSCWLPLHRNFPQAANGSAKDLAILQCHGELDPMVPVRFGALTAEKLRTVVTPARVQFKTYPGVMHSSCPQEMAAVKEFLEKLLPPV
Compound,Time [1],Time [2],Time [3],Activity [4],Time [5],Time [6],Activity [7],minimal effective dose [8],Activity [9],Activity [10],IC50 [11],inhibition [12],Activity [13],inhibition [14],Activity [15]
O=C1[C@H](c2ccc(F)cc2)[C@@H](c2ccc3c(c2)OCO3)N1C1CCN(C(=O)n2cncn2)CC1 (racemic) [listing 1 of 2 here],14.02 ms,46.03 ms,46.18 ms,6.6 pmol/g,154.6 ms,236.8 ms,255.5 bpm,0.3 mg/kg,11 pmol/g,Non-toxic,7.4 nM,–,–,–,–
O=C1[C@H](c2ccc(F)cc2)[C@@H](c2ccc3c(c2)OCO3)N1C1CCN(C(=O)n2cncn2)CC1 (racemic) [listing 2 of 2 here],–,–,–,–,–,–,–,–,–,–,–,inactive,inactive,Active,Active
